Test results published in ChEMBL document CHEMBL1143864, “Design and synthesis of potent antileishmanial cycloalkylidene-substituted ether phospholipid derivatives” (J Med Chem, 2008).

What was measured:
Leishmania infantum [1] = test: Antileishmanial activity against Leishmania infantum MHOM/TN/80/IPT1/LEM235 intracellular amastigotes; assay type: functional, organism-based
Procedure, shortened: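 THP-1 cells differentiated with retinoic acid for 3 days, infected with L. infantum promastigotes (1:4, 37 °C, 5% CO2) overnight. Free parasites removed on Histopaque 1077. Infected cells at 4 × 10^5 cells/mL mixed 1:1 with compound, 72 h at 37 °C/5% CO2. Percent infected cells counted by Giemsa microscopy; IC50 as for promastigotes.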

[2] = Toxicity in human erythrocytes assessed as hemolysis; assay type: cell-based, Erythrocyte
Procedure, shortened: (§1)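 Washed erythrocytes from EDTA blood of healthy volunteers mixed 1:1 with compound in PBS (100 to 6.25 µM), 1 h at 37 °C. After centrifugation, supernatant absorbance read at 550 nm (reference 625 nm). Hemolysis % = (A − A0)/(Amax − A0) × 100, with PBS background and water as 100% lysis.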

Leishmania donovani = test: Antileishmanial activity against Leishmania donovani MHOM/IN/80/DD8/LEM703 promastigotes
Leishmania infantum [3] = test: Antileishmanial activity against Leishmania infantum MHOM/TN/80/IPT1/LEM235 promastigotes; assay type: functional, organism-based
Procedure, shortened: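 Promastigotes grown in RPMI 1640 with 10% FCS, L-glutamine and antibiotics at 26 °C. Compounds, 65 mM stock in DMSO/ethanol 50/50, diluted 5-fold in medium (100 to 0.8 µM). Culture at 2 × 10^6 cells/mL mixed 1:1 with compound, 72 h at 26 °C. PI/SYBR-14 live/dead staining, flow cytometry, ≥10 000 cells; IC50 per Hills et al.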

THP-1 [4] = test: Cytotoxicity against human THP1 cells after 72 hrs; assay type: cell-based; conditions: THP-1, 72 h
[5] = Toxicity in human erythrocytes assessed as hemolysis at 500 uM; assay type: cell-based, Erythrocyte; conditions: read-out: Activity
[6] = Toxicity in human erythrocytes assessed as hemolysis at 100 uM; assay type: cell-based, Erythrocyte; conditions: read-out: Activity; procedure, shortened: as §1
THP-1 [7] = test: Cytotoxicity against human THP1 cells at 50 uM after 72 hrs; assay type: cell-based; conditions: thp-1, 72 h
Procedure, shortened: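 THP-1 monocytes in RPMI 1640/10% FCS at 1 × 10^6 cells/mL incubated 72 h with compound (50 to 1.56 µM). Dual PI/SYBR-14 staining; alive/dead ratio by flow cytometry, excitation 488 nm, read at 545 and 645 nm. At least 10 000 cells per sample, each staining experiment repeated thrice.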

[8] = Half life in human; assay type: ADME, organism-based; conditions: in vivo

Structure (SMILES)	IC50 (Leishmania infantum [1])	HC50 [2]	IC50 (Leishmania donovani)	IC50 (Leishmania infantum [3])	IC50 (THP-1 [4])	hemolysis at 500 µM [5]	hemolysis at 100 µM [6]	Activity (THP-1 [7])	half-life [8]
C[N+](C)(C)CC#CCOP(=O)([O-])OCCCCCCCCCCC=C1C2CC3CC(C2)CC1C3	5.2 µM	100 µM	41.1 µM	44.3 µM	75 µM	100%	–	–	–
C[N+]1(C)C2CCC1CC(=CCOP(=O)([O-])OCCCCCCCCCCC=C1C3CC4CC(C3)CC1C4)C2	9.1 µM	61.3 µM	41.6 µM	> 100 µM	147 µM	100%	82.3%	–	–
C[N+]1(CCOP(=O)([O-])OCCCCCCCCCCC=C2CCCCCCCCCCCCCC2)CCCCC1	3.6 µM	> 100 µM	65.9 µM	84.5 µM	72.6 µM	51.4%	36%	–	–
C[N+]1(CCOP(=O)([O-])OCCCCC=C2CCCCCCCCCCCCCC2)CCOCC1	4.4 µM	> 100 µM	1.94 µM	1.8 µM	372 µM	88.3%	45.4%	–	–
C[N+](C)(C)CCOP(=O)([O-])OCCCCC=C1CCCCCCCCC1	3.3 µM	> 100 µM	< 3.2 µM	76.8 µM	349 µM	41.8%	2.1%	–	–
C[N+](C)(C)CCOP(=O)([O-])OCCCCCCCCCCC=C1CCCCCCCCCCCCCC1	0.75 µM	100 µM	68.2 µM	100 µM	37.7 µM	100%	17.7%	–	–
C[N+](C)(C)CCOP(=O)([O-])OCCCCCC1CCCCCCCCCCCCCC1	0.7 µM	> 100 µM	0.9 µM	1.4 µM	> 500 µM	100%	8.7%	Non-toxic	–
C[N+](C)(C)CCOP(=O)([O-])OCCCCCCCCCCC=C1CCCCCCCCC1	0.11 µM	> 100 µM	1 µM	2.9 µM	37.9 µM	43%	25.5%	–	–
C[N+]1(CCOP(=O)([O-])OCCCCC=C2CCCCCCCCCCCCCC2)CCCCC1	4.1 µM	68.4 µM	2 µM	1.7 µM	272 µM	100%	71.6%	–	–
C[N+]1(CCOP(=O)([O-])OCCCCCC2CCCCCCCCCCCCCC2)CCCCC1	1 µM	> 100 µM	1 µM	2.8 µM	333 µM	80.8%	28.7%	–	–
C[N+]1(CCOP(=O)([O-])OCCCCCC2CCCCCCCCCCCCCC2)CCOCC1	0.4 µM	> 100 µM	1 µM	1.9 µM	244 µM	81.1%	34.8%	–	–
C[N+]1(CCOP(=O)([O-])OCCCCCCCCCCC=C2CCCCCCCCCCCCCC2)CCOCC1	0.9 µM	> 100 µM	41.5 µM	50.2 µM	36.2 µM	100%	16.9%	–	–
C[N+](C)(C)CCOP(=O)([O-])OCCCCC=C1CCCCCCCCCCCCCC1	3.8 µM	> 100 µM	2.3 µM	2.2 µM	154 µM	57.4%	38%	–	–
C[N+](C)(C)CCOP(=O)([O-])OCCCCCC1CCCCCCCCC1	2.2 µM	> 100 µM	< 3.13 µM	21.7 µM	363 µM	100%	1.7%	–	–
CCCCCCCCCCCCCCCCOP(=O)([O-])O[C@@H]1CCC[C@H]1[N+](C)(C)C (relative stereo)	3.3 µM	43.1 µM	54.3 µM	> 100 µM	34.1 µM	100%	100%	–	–
CCCCCCCCCCCCCCCCOP(=O)([O-])O[C@@H]1CCCC[C@H]1[N+](C)(C)C (relative stereo)	1.7 µM	> 100 µM	71.9 µM	> 100 µM	21.3 µM	55.4%	20.4%	–	–
C[N+](C)(C)[C@H]1CCC[C@@H]1OP(=O)([O-])OCCCCC=C1CCCCCCCCCCCCCC1 (relative stereo)	0.2 µM	44.3 µM	< 3.1 µM	< 3.1 µM	75.4 µM	100%	80.5%	–	–
C[N+](C)(C)[C@@H]1CCC[C@H]1OP(=O)([O-])OCCCCCCCCCCC=C1CCCCC1 (relative stereo)	1.1 µM	76.3 µM	8.6 µM	> 100 µM	30.7 µM	100%	66.4%	–	–
C[N+](C)(C)[C@@H]1CCCC[C@H]1OP(=O)([O-])OCCCCCCCCCCC=C1CCCCC1 (relative stereo)	1.1 µM	59.8 µM	16.1 µM	> 100 µM	28.7 µM	100%	81.6%	–	–
C[N+](C)(C)[C@H]1CCCC[C@@H]1OP(=O)([O-])OCCCCC=C1CCCCCCCCCCCCCC1 (relative stereo)	1.6 µM	76.7 µM	6 µM	> 100 µM	88.5 µM	100%	60.7%	–	–
C[N+](C)(C)[C@@H]1CCC[C@H]1OP(=O)([O-])OCCCCCCCCCCC=C1C2CC3CC(C2)CC1C3 (relative stereo)	0.3 µM	> 100 µM	3.9 µM	38 µM	75 µM	100%	30.8%	–	–
C[N+](C)(C)[C@@H]1CCCC[C@H]1OP(=O)([O-])OCCCCCCCCCCC=C1C2CC3CC(C2)CC1C3 (relative stereo)	0.8 µM	66.6 µM	16.6 µM	> 100 µM	39.7 µM	100%	66.8%	–	–
CCCCCCCCCCCCCCCCOP(=O)([O-])OCC[N+](C)(C)C [MILTEFOSINE]	6.7 µM	–	8.7 µM	23.9 µM	28.6 µM	100%	96.1%	Toxic	100 h
